ChEMBL document CHEMBL2040809, “Synthesis and biological activity evaluation of cytidine-5'-deoxy-5-fluoro-N-[(alkoxy/aryloxy)] carbonyl-cyclic 2',3'-carbonates” (Eur J Med Chem, 2012)
≈ marks a conversion by molar mass, not a printed value.

Key:
[1] = test system: Salmonella typhimurium; experiment: Mutagenic activity in Salmonella typhimurium TA1537 at 0.312 to 5 mg/plate measured after incubation of upside down for 48 hrs in presence of liver S9 mixture; assay type: toxicity, organism-based; conditions: salmonella enterica subsp. enterica serovar typhimurium, s9, 48 h
Outline: (§1)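 Plate incorporation trial (Trial I) with histidine-dependent auxotrophs. Revertant colonies are counted against the concurrent vehicle control. Each dose and each control, including negative, vehicle and positive reference mutagens, run in triplicate plates.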

[2] = test system: HeLa; experiment: Cytotoxicity against human HeLa cells after 3 days MTT assay; assay type: functional, cell-based; conditions: 72 h
Outline: (§2)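 Cells held as monolayers in DMEM with 10% supplement. Seeded in 96-well plates on day 0 at densities set by doubling time: 1 × 10⁴/mL for HeLa and NCI-69, 2 × 10⁴/mL for MCF-7, 3 × 10⁴/mL for PZ-HPV-7. Five dilutions (10⁻⁸–5 × 10⁻⁶ mol/l), freshly prepared, added for 72 h. Growth read by MTT (succinate dehydrogenase activity); IC50 derived.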

[3] = test system: Salmonella typhimurium; experiment: Mutagenic activity in Salmonella typhimurium TA100 at 0.312 to 5 mg/plate preincubated for 20 mins before addition in absence of liver S9 mixture; assay type: toxicity, organism-based; conditions: salmonella enterica subsp. enterica serovar typhimurium
Outline: (§3)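 Pre-incubation trial (Trial II) with histidine-dependent auxotrophs. Test solution is pre-incubated with bacterial suspension and S9 mix (10% v/v) or substitution buffer before plating on selective agar. Revertant colonies are counted against the concurrent vehicle control. Triplicate plates per dose and per control (negative, vehicle, positive reference mutagens).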

[4] = test system: Salmonella typhimurium; experiment: Mutagenic activity in Salmonella typhimurium TA100 at 0.312 to 5 mg/plate measured after incubation of upside down for 48 hrs in absence of liver S9 mixture; assay type: toxicity, organism-based; conditions: salmonella enterica subsp. enterica serovar typhimurium; outline: as §1
[5] = test system: Salmonella typhimurium; experiment: Mutagenic activity in Salmonella typhimurium TA100 at 0.312 to 5 mg/plate measured after incubation of upside down for 48 hrs in presence of liver S9 mixture; assay type: toxicity, organism-based; conditions: salmonella enterica subsp. enterica serovar typhimurium, s9, 48 h; outline: as §1
[6] = test system: Salmonella typhimurium; experiment: Mutagenic activity in Salmonella typhimurium TA98 at 0.312 to 5 mg/plate preincubated for 20 mins before addition in absence of liver S9 mixture; assay type: toxicity, organism-based; conditions: salmonella enterica subsp. enterica serovar typhimurium; outline: as §3
[7] = test system: Salmonella typhimurium; experiment: Mutagenic activity in Salmonella typhimurium TA1535 at 0.312 to 5 mg/plate measured after incubation of upside down for 48 hrs in absence of liver S9 mixture; assay type: toxicity, organism-based; conditions: salmonella enterica subsp. enterica serovar typhimurium; outline: as §1
[8] = test system: Salmonella typhimurium; experiment: Mutagenic activity in Salmonella typhimurium TA1537 at 0.312 to 5 mg/plate preincubated for 20 mins before addition in presence of liver S9 mixture; assay type: toxicity, organism-based; conditions: salmonella enterica subsp. enterica serovar typhimurium; outline: as §3
[9] = test system: Salmonella typhimurium; experiment: Mutagenic activity in Salmonella typhimurium TA102 at 0.312 to 5 mg/plate preincubated for 20 mins before addition in presence of liver S9 mixture; assay type: toxicity, organism-based; conditions: salmonella enterica subsp. enterica serovar typhimurium; outline: as §3
[10] = test system: NCI-H69; experiment: Cytotoxicity against human NCI-H69 cells after 3 days MTT assay; assay type: functional, cell-based; conditions: NCI-H69, 72 h; outline: as §2
[11] = test system: MCF7; experiment: Cytotoxicity against human MCF7 cells after 3 days MTT assay; assay type: functional, cell-based; conditions: MCF7, 72 h; outline: as §2
[12] = test system: Salmonella typhimurium; experiment: Mutagenic activity in Salmonella typhimurium TA1535 at 0.312 to 5 mg/plate preincubated for 20 mins before addition in presence of liver S9 mixture; assay type: toxicity, organism-based; conditions: salmonella enterica subsp. enterica serovar typhimurium; outline: as §3
[13] = Cytotoxicity against human PZ-HPV-7 cells after 3 days MTT assay; assay type: functional, cell-based; conditions: 72 h; outline: as §2
[14] = test system: Salmonella typhimurium; experiment: Mutagenic activity in Salmonella typhimurium TA1535 at 0.312 to 5 mg/plate preincubated for 20 mins before addition in absence of liver S9 mixture; assay type: toxicity, organism-based; conditions: salmonella enterica subsp. enterica serovar typhimurium; outline: as §3
[15] = test system: Salmonella typhimurium; experiment: Mutagenic activity in Salmonella typhimurium TA1537 at 0.312 to 5 mg/plate measured after incubation of upside down for 48 hrs in absence of liver S9 mixture; assay type: toxicity, organism-based; conditions: salmonella enterica subsp. enterica serovar typhimurium; outline: as §1
[16] = test system: Salmonella typhimurium; experiment: Mutagenic activity in Salmonella typhimurium TA102 at 0.312 to 5 mg/plate measured after incubation of upside down for 48 hrs in presence of liver S9 mixture; assay type: toxicity, organism-based; conditions: salmonella enterica subsp. enterica serovar typhimurium, s9, 48 h; outline: as §1
[17] = test system: Salmonella typhimurium; experiment: Mutagenic activity in Salmonella typhimurium TA98 at 0.312 to 5 mg/plate measured after incubation of upside down for 48 hrs in presence of liver S9 mixture; assay type: toxicity, organism-based; conditions: salmonella enterica subsp. enterica serovar typhimurium, s9, 48 h; outline: as §1
[18] = test system: Salmonella typhimurium; experiment: Mutagenic activity in Salmonella typhimurium TA1537 at 0.312 to 5 mg/plate preincubated for 20 mins before addition in absence of liver S9 mixture; assay type: toxicity, organism-based; conditions: salmonella enterica subsp. enterica serovar typhimurium; outline: as §3
[19] = test system: Salmonella typhimurium; experiment: Mutagenic activity in Salmonella typhimurium TA100 at 0.312 to 5 mg/plate preincubated for 20 mins before addition in presence of liver S9 mixture; assay type: toxicity, organism-based; conditions: salmonella enterica subsp. enterica serovar typhimurium; outline: as §3
[20] = test system: Salmonella typhimurium; experiment: Mutagenic activity in Salmonella typhimurium TA98 at 0.312 to 5 mg/plate preincubated for 20 mins before addition in presence of liver S9 mixture; assay type: toxicity, organism-based; conditions: salmonella enterica subsp. enterica serovar typhimurium; outline: as §3
[21] = test system: Salmonella typhimurium; experiment: Mutagenic activity in Salmonella typhimurium TA102 at 0.312 to 5 mg/plate measured after incubation of upside down for 48 hrs in absence of liver S9 mixture; assay type: toxicity, organism-based; conditions: salmonella enterica subsp. enterica serovar typhimurium; outline: as §1
[22] = test system: Salmonella typhimurium; experiment: Mutagenic activity in Salmonella typhimurium TA102 at 0.312 to 5 mg/plate preincubated for 20 mins before addition in absence of liver S9 mixture; assay type: toxicity, organism-based; conditions: salmonella enterica subsp. enterica serovar typhimurium; outline: as §3
[23] = test system: Salmonella typhimurium; experiment: Mutagenic activity in Salmonella typhimurium TA1535 at 0.312 to 5 mg/plate measured after incubation of upside down for 48 hrs in presence of liver S9 mixture; assay type: toxicity, organism-based; conditions: salmonella enterica subsp. enterica serovar typhimurium, s9, 48 h; outline: as §1
[24] = test system: Salmonella typhimurium; experiment: Mutagenic activity in Salmonella typhimurium TA98 at 0.312 to 5 mg/plate measured after incubation of upside down for 48 hrs in absence of liver S9 mixture; assay type: toxicity, organism-based; conditions: salmonella enterica subsp. enterica serovar typhimurium; outline: as §1
[25] = test system: L1210; experiment: Antitumor activity against mouse L1210 cells xenografted in BDF-1 mouse assessed as increase in mean survival time at 0.16 mmol/kg, po administered 5 days in a week for 3 weeks
[26] = test system: L1210; experiment: Antitumor activity against mouse L1210 cells xenografted in BDF-1 mouse assessed as increase in mean survival time at 0.080 mmol/kg, po administered 5 days in a week for 3 weeks
[27] = Toxicity in po dosed BDF-1 mouse; assay type: organism-based; conditions: in vivo
[28] = Toxicity in po dosed BDF-1 mouse administered qd for 28 days; assay type: organism-based; conditions: in vivo

SMILES	Activity [1]	IC50 [2] [µg/mL]	Activity [3]	Activity [4]	Activity [5]	Activity [6]	Activity [7]	Activity [8]	Activity [9]	IC50 [10] [µg/mL]	IC50 [11] [µg/mL]	Activity [12]	IC50 [13] [µg/mL]	Activity [14]	Activity [15]	Activity [16]	Activity [17]	Activity [18]	Activity [19]	Activity [20]	other results
CCC(C)COC(=O)Nc1nc(=O)n([C@@H]2O[C@H](C)[C@H]3OC(=O)O[C@H]32)cc1F (some centres undefined)	Non-toxic	0.18 (≈ 0.467 µM)	Non-toxic	Non-toxic	Non-toxic	Non-toxic	Non-toxic	Non-toxic	Non-toxic	330 (≈ 856 µM)	70 (≈ 182 µM)	Non-toxic	200 (≈ 519 µM)	Non-toxic	Non-toxic	Non-toxic	Non-toxic	Non-toxic	Non-toxic	Non-toxic	Activity [21]: Non-toxic; Activity [22]: Non-toxic; Activity [23]: Non-toxic; Activity [24]: Non-toxic
C[C@H]1O[C@@H](n2cc(F)c(NC(=O)Oc3ccc(Cl)cc3)nc2=O)[C@@H]2OC(=O)O[C@@H]21	–	0.006 (≈ 0.0141 µM)	–	–	–	–	–	–	–	3 (≈ 7.05 µM)	30 (≈ 70.5 µM)	–	3 (≈ 7.05 µM)	–	–	–	–	–	–	–	MST [25]: 23.7 days; MST [26]: 26.3 days; LD50 [27]: 2000 mg/kg; LD50 at 672 h [28]: 200 mg/kg
C[C@H]1O[C@@H](n2cc(F)c(NC(=O)Oc3ccc(Cl)cc3)nc2=O)[C@H](O)[C@@H]1O	Non-toxic	0.03 (≈ 0.075 µM)	Non-toxic	Non-toxic	Non-toxic	Non-toxic	Non-toxic	Non-toxic	Non-toxic	90 (≈ 225 µM)	100 (≈ 250 µM)	Non-toxic	70 (≈ 175 µM)	Non-toxic	Non-toxic	Non-toxic	Non-toxic	Non-toxic	Non-toxic	Non-toxic	Activity [21]: Non-toxic; Activity [22]: Non-toxic; Activity [23]: Non-toxic; Activity [24]: Non-toxic
CCC(C)COC(=O)Nc1nc(=O)n([C@@H]2O[C@H](C)[C@@H](O)[C@H]2O)cc1F (some centres undefined)	Non-toxic	0.09 (≈ 0.25 µM)	Non-toxic	Non-toxic	Non-toxic	Non-toxic	Non-toxic	Non-toxic	Non-toxic	370 (≈ 1030 µM)	120 (≈ 334 µM)	Non-toxic	250 (≈ 696 µM)	Non-toxic	Non-toxic	Non-toxic	Non-toxic	Non-toxic	Non-toxic	Non-toxic	Activity [21]: Non-toxic; Activity [22]: Non-toxic; Activity [23]: Non-toxic; Activity [24]: Non-toxic
C[C@H]1O[C@@H](n2cc(F)c(NC(=O)Oc3ccc([N+](=O)[O-])cc3)nc2=O)[C@@H]2OC(=O)O[C@@H]21	Non-toxic	0.03 (≈ 0.0688 µM)	Non-toxic	Non-toxic	Non-toxic	Non-toxic	Non-toxic	Non-toxic	Non-toxic	30 (≈ 68.8 µM)	6 (≈ 13.8 µM)	Non-toxic	6 (≈ 13.8 µM)	Non-toxic	Non-toxic	Non-toxic	Non-toxic	Non-toxic	Non-toxic	Non-toxic	MST [25]: 23.4 days; MST [26]: 27.1 days; LD50 [27]: 2000 mg/kg; Activity [21]: Non-toxic; Activity [22]: Non-toxic; Activity [23]: Non-toxic; LD50 at 672 h [28]: 200 mg/kg; Activity [24]: Non-toxic
C[C@H]1O[C@@H](n2cc(F)c(NC(=O)Oc3ccc([N+](=O)[O-])cc3)nc2=O)[C@H](O)[C@@H]1O	Non-toxic	0.01 (≈ 0.0244 µM)	Non-toxic	Non-toxic	Non-toxic	Non-toxic	Non-toxic	Non-toxic	Non-toxic	100 (≈ 244 µM)	180 (≈ 439 µM)	Non-toxic	90 (≈ 219 µM)	Non-toxic	Non-toxic	Non-toxic	Non-toxic	Non-toxic	Non-toxic	Non-toxic	Activity [21]: Non-toxic; Activity [22]: Non-toxic; Activity [23]: Non-toxic; Activity [24]: Non-toxic
O=c1[nH]cc(F)c(=O)[nH]1 [FLUOROURACIL]	–	0.04 (≈ 0.308 µM)	–	–	–	–	–	–	–	280 (≈ 2150 µM)	690 (≈ 5300 µM)	–	170 (≈ 1310 µM)	–	–	–	–	–	–	–	–
CC(C)CCOC(=O)Nc1nc(=O)n([C@@H]2O[C@H](C)[C@H]3OC(=O)O[C@H]32)cc1F	Non-toxic	0.13 (≈ 0.337 µM)	Non-toxic	Non-toxic	Non-toxic	Non-toxic	Non-toxic	Non-toxic	Non-toxic	310 (≈ 804 µM)	100 (≈ 260 µM)	Non-toxic	350 (≈ 908 µM)	Non-toxic	Non-toxic	Non-toxic	Non-toxic	Non-toxic	Non-toxic	Non-toxic	Activity [21]: Non-toxic; Activity [22]: Non-toxic; Activity [23]: Non-toxic; Activity [24]: Non-toxic
CC(C)CCOC(=O)Nc1nc(=O)n([C@@H]2O[C@H](C)[C@@H](O)[C@H]2O)cc1F	Non-toxic	0.09 (≈ 0.25 µM)	Non-toxic	Non-toxic	Non-toxic	Non-toxic	Non-toxic	Non-toxic	Non-toxic	370 (≈ 1030 µM)	120 (≈ 334 µM)	Non-toxic	250 (≈ 696 µM)	Non-toxic	Non-toxic	Non-toxic	Non-toxic	Non-toxic	Non-toxic	Non-toxic	Activity [21]: Non-toxic; Activity [22]: Non-toxic; Activity [23]: Non-toxic; Activity [24]: Non-toxic
